Source: ChEMBL document CHEMBL5036319, “Discovery of Novel Benzothiazepinones as Irreversible Covalent Glycogen Synthase Kinase 3β Inhibitors for the Treatment of Acute Promyelocytic Leukemia” (J Med Chem, 2021)

Assays:
[1] = Induction in caspase-mediated apoptosis in human NB4-DR1 cells assessed as necrotic cells at 50 uM incubated for 24 hrs in presence of Z-VAD-FMK by Annexin V-FITC/propidium iodide staining based flow cytometry analysis (reference value: 0.223%); format: functional
[2] = Induction in caspase-mediated apoptosis in human NB4-DR1 cells assessed as early apoptotic cells at 100 uM incubated for 24 hrs by Annexin V-FITC/propidium iodide staining based flow cytometry analysis (reference value: 1.43%); format: functional
[3] = Induction in caspase-mediated apoptosis in human NB4-DR1 cells assessed as viable cells at 100 uM incubated for 24 hrs by Annexin V-FITC/propidium iodide staining based flow cytometry analysis (reference value: 96.9%); format: functional; conditions: read-out: Activity
[4] = Induction in caspase-mediated apoptosis in human NB4-DR1 cells assessed as early apoptotic cells at 25 uM incubated for 24 hrs by Annexin V-FITC/propidium iodide staining based flow cytometry analysis (reference value: 1.43%); format: functional
[5] = AUClast in ICR mouse at 15 mg/kg, ip administered as single dose measured upto 8 hrs by LC-MS/MS analysis; format: ADME, organism-based; parameters: route intraperitoneal, dose 15 mg/kg, time <=8; conditions: in vivo
Procedure, shortened: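 Male ICR mice (30 g) given a single i.p. bolus of 15 mg/kg in corn oil. Blood taken by orbital collection into K3EDTA tubes at 0.08, 0.17, 0.5, 1, 2, 4 and 8 h, three animals per time point, giving a composite profile. Plasma proteins were precipitated with acetonitrile and analysed by LC-MS/MS. Parameters were derived by non-compartmental analysis.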

[6] = Induction in caspase-mediated apoptosis in human NB4-DR1 cells assessed as necrotic cells at 100 uM incubated for 24 hrs by Annexin V-FITC/propidium iodide staining based flow cytometry analysis (reference value: 0.19%); format: functional
[7] = Induction in caspase-mediated apoptosis in human NB4-DR1 cells assessed as necrotic cells at 12.5 uM incubated for 24 hrs by Annexin V-FITC/propidium iodide staining based flow cytometry analysis (reference value: 0.19%); format: functional
[8] = Induction in caspase-mediated apoptosis in human NB-4 cells assessed as necrotic cells at 25 uM incubated for 24 hrs in presence of Z-VAD-FMK by Annexin V-FITC/propidium iodide staining based flow cytometry analysis (reference value: 0.167%); format: functional
NB4-DR1 = experiment: Antiproliferative activity against human NB4-DR1 cells assessed as reduction in cell viability incubated for 24 hrs by CCK-8 assay; format: functional, cell-based; conditions: NB4-DR1, 24 h
Procedure, shortened: (§1)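 Cells were grown in RPMI-1640 or high-glucose DMEM with 10% FBS at 37 °C, 5% CO2, and seeded at 3 × 10^4 cells/well. Exposure was 24 h across serial concentrations (0−1000 μM in the screen). […] Three independent experiments, mean ± SEM.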

[9] = Induction in caspase-mediated apoptosis in human NB4-DR1 cells assessed as early apoptosis cells at 25 uM incubated for 24 hrs in presence of Z-VAD-FMK by Annexin V-FITC/propidium iodide staining based flow cytometry analysis (reference value: 0.875%); format: functional
[10] = Induction in caspase-mediated apoptosis in human NB-4 cells assessed as early apoptotic cells at 100 uM incubated for 24 hrs by Annexin V-FITC/propidium iodide staining based flow cytometry analysis (reference value: 2.02%); format: functional
Raji = experiment: Cytotoxicity against human Raji cells assessed as reduction in cell viability measured after 24 hrs by CCK-8 assay; format: functional, cell-based; procedure, shortened: as §1
[11] = Induction in caspase-mediated apoptosis in human NB4-DR1 cells assessed as late apoptotic cells at 12.5 uM incubated for 24 hrs in presence of Z-VAD-FMK by Annexin V-FITC/propidium iodide staining based flow cytometry analysis (reference value: 2.54%); format: functional
[12] = Induction in caspase-mediated apoptosis in human NB-4 cells assessed as viable cells at 50 uM incubated for 24 hrs in presence of Z-VAD-FMK by Annexin V-FITC/propidium iodide staining based flow cytometry analysis (reference value: 96.8%); format: functional; conditions: read-out: Activity
[13] = Induction in caspase-mediated apoptosis in human NB-4 cells assessed as viable cells at 12.5 uM incubated for 24 hrs by Annexin V-FITC/propidium iodide staining based flow cytometry analysis (reference value: 96.6%); format: functional; conditions: read-out: Activity
MOLT-4 = experiment: Cytotoxicity against human MOLT-4 cells assessed as reduction in cell viability measured after 24 hrs by CCK-8 assay; format: functional, cell-based; conditions: MOLT-4, 24 h; procedure, shortened: as §1
[14] = Induction in caspase-mediated apoptosis in human NB-4 cells assessed as early apoptotic cells at 12.5 uM incubated for 24 hrs by Annexin V-FITC/propidium iodide staining based flow cytometry analysis (reference value: 2.02%); format: functional
[15] = Induction in caspase-mediated apoptosis in human NB-4 cells assessed as late apoptotic cells at 12.5 uM incubated for 24 hrs by Annexin V-FITC/propidium iodide staining based flow cytometry analysis (reference value: 1.06%); format: functional
[16] = Induction in caspase-mediated apoptosis in human NB-4 cells assessed as viable cells at 100 uM incubated for 24 hrs by Annexin V-FITC/propidium iodide staining based flow cytometry analysis (reference value: 96.6%); format: functional; conditions: read-out: Activity
[17] = Induction in caspase-mediated apoptosis in human NB-4 cells assessed as necrotic cells at 50 uM incubated for 24 hrs by Annexin V-FITC/Propidium iodide staining based flow cytometry analysis (reference value: 0.352%); format: functional
[18] = Induction in caspase-mediated apoptosis in human NB4-DR1 cells assessed as viable cells at 25 uM incubated for 24 hrs by Annexin V-FITC/propidium iodide staining based flow cytometry analysis (reference value: 96.9%); format: functional; conditions: read-out: Activity
[19] = Induction in caspase-mediated apoptosis in human NB-4 cells assessed as early apoptotic cells at 25 uM incubated for 24 hrs in presence of Z-VAD-FMK by Annexin V-FITC/propidium iodide staining based flow cytometry analysis (reference value: 1.84%); format: functional
[20] = Induction in caspase-mediated apoptosis in human NB4-DR1 cells assessed as early apoptosis cells at 12.5 uM incubated for 24 hrs in presence of Z-VAD-FMK by Annexin V-FITC/propidium iodide staining based flow cytometry analysis (reference value: 0.875%); format: functional
[21] = Induction in caspase-mediated apoptosis in human NB4-DR1 cells assessed as viable cells at 100 uM incubated for 24 hrs in presence of Z-VAD-FMK by Annexin V-FITC/propidium iodide staining based flow cytometry analysis (reference value: 96.4%); format: functional; conditions: read-out: Activity
[22] = Toxicity in BALB/c mouse xenografted with human NB-4 cells assessed as body weight loss at 15 mg/kg/day, ip administered for 2 weeks; format: organism-based; conditions: in vivo, 336 h
Procedure, shortened: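 Female Balb/c nude mice (4 weeks old) injected subcutaneously in the right flank with 2 × 10^6 NB4 cells. At about 0.5 cm tumour diameter, mice were randomised (n = 5). Dosing was 15 mg/kg/d i.p. in corn oil, or corn-oil vehicle, daily for 2 weeks, with body weight recorded throughout; mean ± SEM.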

[23] = Induction in caspase-mediated apoptosis in human NB4-DR1 cells assessed as early apoptosis cells at 50 uM incubated for 24 hrs in presence of Z-VAD-FMK by Annexin V-FITC/propidium iodide staining based flow cytometry analysis (reference value: 0.875%); format: functional

`C=CC(=O)N1C(=O)CC(c2ccc(F)cc2)Sc2ccccc21` (stereo unspecified) gave an Activity [1] of 0.584%, an Activity [2] of 4.16% and a viability at 100 µM [3] of 42.7%. For the same compound, the Activity [4] was 2.07%, the AUC(0-t) at 8 h [5] was 3500 ng·h/mL and the Activity [6] was 6.32%. The Activity [7] was 0.508%, the Activity [8] was 1.38% and the IC50 (NB4-DR1) was 26.4 µM. For the same compound, the Activity [9] was 1.04%, the Activity [10] was 4.21% and the IC50 (Raji) was 28.4 µM. The Activity [11] was 2.74%, the viability at 50 µM [12] was 78.6% and the viability at 12.5 µM [13] was 77%. The IC50 (MOLT-4) was 75.6 µM, the Activity [14] was 8.87% and the Activity [15] was 8.04%. For the same compound, the viability at 100 µM [16] was 5.94%, the Activity [17] was 4.51% and the viability at 25 µM [18] was 81.8%. The Activity [19] was 7.42%, the Activity [20] was 0.773% and the viability at 100 µM [21] was 82.2%. For the same compound, the Activity [22] was “Toxic” and the Activity [23] was 1.12%.
